In brackets after ≈: the same amount, converted by molar mass. Activity calls are given as the source filed them. The calls are words filed in the database; no cut-off is given here.
Assays:
[1] = system: Mycobacterium tuberculosis; test: Antitubercular activity against Mycobacterium tuberculosis H37Ra after 7 days by Alamar blue assay; format: functional; settings: 168 h
Summary of the method: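 M. tuberculosis H37Ra exposed 7 days to 2-fold dilution series from 100 μg/mL downward (10 mg/mL DMSO stock; 1% v/v DMSO at top). Growth measured by Alamar Blue fluorescence.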

[2] = system: Influenza A virus; test: Antiviral activity against Influenza A virus H1N1 infected in MDCK cells assessed as inhibition of virus-induced cytopathic effect after 48 hrs by crystal violet staining-based microplate reader analysis; format: functional, organism-based
Summary of the method: (§1)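 Confluent MDCK monolayers infected with influenza virus for 1 h at 37 °C. Virus was removed, and cells were kept in RPMI 1640 with 4 μg/mL trypsin plus graded compound concentrations for 48 h at 37 °C. Cells were then fixed in 4% formaldehyde and stained with 0.1% crystal violet, with absorbance read at 570 nm. IC50 is the concentration giving 50% […] at 48 h. Values are means of three independent experiments.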

[3] = system: Influenza A virus H3N2; test: Antiviral activity against Influenza A virus H3N2 infected in MDCK cells assessed as inhibition of virus-induced cytopathic effect after 48 hrs by crystal violet staining-based microplate reader analysis; format: functional, organism-based; summary of the method: as §1
[4] = Cytotoxicity against MDCK cells after 48 hrs by crystal violet staining-based microplate reader analysis; format: cell-based, Canis lupus familiaris; settings: dog
Summary of the method: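 CC50 taken from the CPE-inhibition assay format on MDCK cells, with crystal violet read-out. Values are means ± SD of three independent experiments.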

[5] = Selectivity index, ratio of CC50 for MDCK cells to IC50 for Influenza A virus H3N2 infected in MDCK cells; format: functional
Summary of the method: (§2)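 SI calculated as CC50 divided by IC50, both from the CPE-inhibition assay on MDCK cells. The underlying values are means of three independent experiments.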

[6] = system: A549; test: Cytotoxicity against human A549 cells assessed as reduction in cell viability after 72 hrs by CCK8 assay; format: functional, cell-based
Summary of the method: (§3)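 Cells grown in RPMI or DMEM with 10% FBS and 1% penicillin/streptomycin at 37 °C under 5% CO2. Seeded at 400–800 cells/well and exposed to graded compound concentrations or solvent control for 72 h. Viability read by CCK-8 absorbance at 450 nm, and IC50 derived from dose–response curves.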

[7] = system: U-937; test: (§4) Cytotoxicity against human U937 cells assessed as reduction in cell viability after 72 hrs by CCK8 assay; format: functional, cell-based; summary of the method: as §3
[8] = system: HeLa; test: Cytotoxicity against human HeLa cells assessed as reduction in cell viability after 72 hrs by CCK8 assay; format: functional, cell-based; summary of the method: as §3
[9] = system: HL-60; test: Cytotoxicity against human HL60 cells assessed as reduction in cell viability after 72 hrs by CCK8 assay; format: functional, cell-based; summary of the method: as §3
[10] = system: HT-29; test: Cytotoxicity against human HT-29 cells assessed as reduction in cell viability after 72 hrs by CCK8 assay; format: functional, cell-based; summary of the method: as §3
[11] = system: Staphylococcus aureus; test: Antibacterial activity against Staphylococcus aureus assessed as growth inhibition at 0.01 to 100 ug/ml after 24 hrs by agar dilution method; format: functional, organism-based
Summary of the method: (§5)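 Bacteria grown on LB agar plates at 37 °C. Samples were dissolved in DMSO and serially diluted 2-fold from 100 to 0.01 μg/mL. 5 μL of each dilution was loaded onto a 5 mm paper disk placed on the plate. After 24 h, inhibition zone diameters (mm) were recorded. MIC was the lowest concentration with no visible growth. Ciprofloxacin lactate served as positive control.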

[12] = system: Escherichia coli; test: Antibacterial activity against Escherichia coli assessed as growth inhibition at 0.01 to 100 ug/ml after 24 hrs by agar dilution method; format: functional, organism-based; summary of the method: as §5
[13] = system: Mycobacterium tuberculosis; test: Antitubercular activity against Mycobacterium tuberculosis H37Ra assessed as growth inhibition at 100 ug/ml after 7 days by Alamar blue assay; format: functional, organism-based
Summary of the method: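 M. tuberculosis H37Ra exposed 7 days to material at 100 μg/mL (from 10 mg/mL DMSO stock; 1% v/v DMSO). Growth measured by Alamar Blue fluorescence, with inhibition expressed relative to bacteria-only controls.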

[14] = Selectivity index, ratio of CC50 for MDCK cells to IC50 for Influenza A virus H1N1 infected in MDCK cells; format: functional; summary of the method: as §2
[15] = as §4; format: functional, cell-based; settings: U-937, 72 h; summary of the method: as §3
[16] = system: Staphylococcus aureus; test: Antibacterial activity against Staphylococcus aureus after 24 hrs by agar dilution method; format: functional

Row | Compound | MIC90 [1] | IC50 [2] | IC50 [3] | CC50 at 48 h [4] | Ratio CC50/IC50 [5] | Activity [6] | Activity [7] | Activity [8] | Activity [9] | Activity [10] | growth inhibition (GI) [11] | growth inhibition (GI) [12] | growth inhibition (GI) [13] | Ratio CC50/IC50 [14] | IC50 [15] | IC50 ([10]; HT-29, 72 h) | MIC [16]
1 | NNC(=O)c1ccncc1 [ISONIAZID] | 2.04 µM (≈ 0.28 µg/mL) | – | – | – | – | – | – | – | – | – | – | – | – | – | – | – | –
2 | CO[C@H]1c2c(c(C)c(C)oc2=O)O[C@@]2(C)[C@H]1[C@@H](C)[C@]1(O)CC(=O)C(C)(C)C(=O)[C@@]1(O)[C@H]2O | – | > 20000 nM | 12200 nM | 20900 nM | 1.71 | inactive | inactive | inactive | inactive | inactive | inactive | inactive | inactive | – | – | – | –
3 | Cc1oc(=O)c2c(c1C)O[C@@]1(C)[C@H](C2)[C@@H](C)[C@]2(O)CC(=O)C(C)(C)C(=O)[C@@]2(O)[C@H]1O | – | – | – | – | – | inactive | inactive | inactive | inactive | inactive | inactive | inactive | inactive | – | – | – | –
4 | CC[C@H]1O[C@@H]2O[C@H](/C=C/C=C\C=C\c3oc(=O)cc(OC)c3C)[C@H](O)[C@]2(C)[C@@]1(C)O | – | 230 nM | 660 nM | 540 nM | 0.81 | inactive | inactive | inactive | inactive | inactive | inactive | inactive | inactive | 2.35 | – | – | –
5 | Cc1oc(=O)c2c(c1C)O[C@@]1(C)C(=C2)[C@@H](C)[C@]2(O)CC(=O)C(C)(C)C(=O)[C@@]2(O)[C@H]1O | – | – | – | – | – | inactive | inactive | inactive | inactive | inactive | inactive | inactive | inactive | – | – | – | –
6 | CC[C@H]1O[C@@H]2O[C@H](/C=C/C=C/C=C/c3oc(=O)cc(OC)c3C)[C@H](O)[C@]2(C)[C@@]1(C)O | – | 540 nM | 840 nM | 240 nM | 0.29 | inactive | inactive | inactive | inactive | inactive | inactive | inactive | inactive | 0.44 | – | – | –
7 | Cc1oc(=O)c2c(c1C)O[C@]1(C)[C@H](O)C[C@@]3(O)C(C)(C)C(=O)CC[C@]3(C)[C@H]1C2 | – | – | – | – | – | inactive | inactive | inactive | inactive | inactive | inactive | inactive | inactive | – | – | – | –
8 | CC(=O)O[C@H]1C(=O)[C@@]2(C)[C@H]([C@H](OC(=O)c3ccccc3)[C@]3(O)C[C@H](OC(=O)[C@H](O)[C@@H](NC(=O)c4ccccc4)c4ccccc4)C(C)=C1C3(C)C)[C@]1(OC(C)=O)CO[C@@H]1C[C@@H]2O [PACLITAXEL] | – | – | – | – | – | – | – | – | – | – | – | – | – | – | 1.66 nM | 3.04 nM | –
9 | Cc1oc(=O)c2c(c1C)O[C@@]1(C)[C@@H]([C@@H](C)[C@]3(O)CC(=O)C(C)(C)C(=O)[C@@]3(O)[C@H]1O)[C@H]2O | – | – | – | – | – | inactive | inactive | inactive | inactive | inactive | inactive | inactive | inactive | – | – | – | –
10 | CC[C@H]1O[C@@H]2O[C@@H]3[C@H](O)[C@@H](/C=C/C=C/c4oc(=O)cc(OC)c4C)O[C@@H]3[C@]2(C)[C@@]1(C)O | – | – | – | – | – | inactive | inactive | inactive | inactive | inactive | inactive | inactive | inactive | – | – | – | –
11 | CC(O)C(=O)O.O=C(O)c1cn(C2CC2)c2cc(N3CCNCC3)c(F)cc2c1=O [CIPROFLOXACIN LACTATE] | – | – | – | – | – | – | – | – | – | – | – | – | – | – | – | – | 1.25 µg/mL
12 | CCOC(=O)C1=C[C@@H](OC(CC)CC)[C@H](NC(C)=O)[C@@H](N)C1 [OSELTAMIVIR] | – | 16.9 nM | 18.5 nM | – | – | – | – | – | – | – | – | – | – | – | – | – | –

Source: ChEMBL document CHEMBL3784946, “Antiviral Merosesquiterpenoids Produced by the Antarctic Fungus Aspergillus ochraceopetaliformis SCSIO 05702” (J Nat Prod, 2016)
